Reference: ChEMBL document CHEMBL2146394, “Design and synthesis of pyrrolo[3,2-d]pyrimidine HER2/EGFR dual inhibitors: improvement of the physicochemical and pharmacokinetic profiles for potent in vivo anti-tumor efficacy” (Bioorg Med Chem, 2012)

Columns and labels:
[1] = biological target: Epidermal growth factor receptor (Homo sapiens, UniProt P00533); assay: Inhibition of human N-terminal DYKDDDD tagged EGFR cytoplasmic domain amino acid 669 to 1210 expressed in baculovirus after 5 mins by scintillation counter
Chain of Epidermal growth factor receptor (P00533 whole entry, the tested form may be a part): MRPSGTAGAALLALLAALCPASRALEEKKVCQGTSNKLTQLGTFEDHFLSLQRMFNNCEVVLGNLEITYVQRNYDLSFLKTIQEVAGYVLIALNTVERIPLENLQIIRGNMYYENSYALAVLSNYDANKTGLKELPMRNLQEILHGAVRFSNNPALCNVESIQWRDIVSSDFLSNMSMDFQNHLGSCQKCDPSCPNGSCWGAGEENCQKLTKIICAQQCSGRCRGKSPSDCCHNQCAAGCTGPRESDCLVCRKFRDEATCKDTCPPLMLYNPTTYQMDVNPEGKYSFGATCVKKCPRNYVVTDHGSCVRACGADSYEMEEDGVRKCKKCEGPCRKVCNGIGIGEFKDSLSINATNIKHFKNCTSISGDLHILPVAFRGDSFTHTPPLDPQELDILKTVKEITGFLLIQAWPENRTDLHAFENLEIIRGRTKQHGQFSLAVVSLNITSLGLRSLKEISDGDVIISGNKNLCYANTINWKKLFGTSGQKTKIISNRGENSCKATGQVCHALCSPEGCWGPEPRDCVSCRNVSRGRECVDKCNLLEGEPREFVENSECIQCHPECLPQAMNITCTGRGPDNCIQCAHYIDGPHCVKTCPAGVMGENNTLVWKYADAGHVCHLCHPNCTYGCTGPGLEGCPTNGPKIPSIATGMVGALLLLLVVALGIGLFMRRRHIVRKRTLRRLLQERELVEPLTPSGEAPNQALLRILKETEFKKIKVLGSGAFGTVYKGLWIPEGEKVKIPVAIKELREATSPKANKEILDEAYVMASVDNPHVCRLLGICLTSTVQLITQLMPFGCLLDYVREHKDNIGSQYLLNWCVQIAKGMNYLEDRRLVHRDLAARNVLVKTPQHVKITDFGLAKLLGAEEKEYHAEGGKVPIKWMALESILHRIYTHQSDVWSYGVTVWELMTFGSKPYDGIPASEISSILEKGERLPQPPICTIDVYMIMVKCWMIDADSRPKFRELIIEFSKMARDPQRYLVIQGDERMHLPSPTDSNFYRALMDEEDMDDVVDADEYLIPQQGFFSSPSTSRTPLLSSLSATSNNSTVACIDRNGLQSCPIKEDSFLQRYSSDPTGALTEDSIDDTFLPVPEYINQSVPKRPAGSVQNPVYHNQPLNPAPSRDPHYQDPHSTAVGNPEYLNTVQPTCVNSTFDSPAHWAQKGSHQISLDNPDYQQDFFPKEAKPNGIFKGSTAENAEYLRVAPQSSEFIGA

[2] = Metabolic stability in human hepatic microsomes at 1 umol/L after 20 mins; format: ADME; settings: liver microsomes, read-out: Stability
Procedure, shortened: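 Human liver microsomes (0.2 mg/mL protein) with 1 µmol/L compound in 50 mmol/L phosphate pH 7.4 plus an NADPH-generating system (glucose-6-phosphate, β-NADP⁺, G6PDH, MgCl₂). Incubated at 37 °C for 0 and 20 min, stopped with acetonitrile, duplicates. Remaining compound measured by HPLC with photodiode array detection.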

[3] = Metabolic stability in mouse hepatic microsomes at 1 umol/L after 20 mins; format: ADME; settings: liver microsomes, read-out: Stability
[4] = Apparent permeability across apical to basolateral side in human Caco2 cells at 10 umol/L; format: ADME, cell-based; settings: Caco-2
Procedure, shortened: (§1)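 Confluent Caco-2 monolayers on collagen-coated polycarbonate Transwell membranes. HBSS with 10 mmol/L HEPES, 15 mmol/L glucose and 1% BSA, pH 7.3–7.5. Compound dosed at 10 µmol/L apically (A→B) or basolaterally (B→A), 37 °C, 5% CO₂. Receivers sampled at 1 and 2 h; LC/MS/MS. Papp from receiver concentration slope; duplicates.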

BT-474 [5] = assay: Antitumor activity against human BT474 cells xenografted in BALB/c nu/nu mouse at 100 mg/kg, po bid administered 14 days measured on day 31 relative to control; format: functional
Procedure, shortened: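 BT-474 xenografts: 1×10⁷ cells in Matrigel implanted subcutaneously into the right flank of female BALB/c nu/nu mice. Estradiol dipropionate 0.25 mg given intramuscularly on days 0 and 7. Tumours of 200–300 mm³ used. Dosing 100 mg/kg orally bid in 0.5% methylcellulose for 14 days. Volume a×b²/2 by calipers. T/C (%) compared at day 31.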

[6] = biological target: Receptor tyrosine-protein kinase erbB-2 (Homo sapiens, UniProt P04626); assay: Inhibition of human N-terminal DYKDDDD tagged HER2 cytoplasmic domain amino acid 676 to 1255 expressed in baculovirus after 5 mins by scintillation counter
Chain of Receptor tyrosine-protein kinase erbB-2 (P04626 whole entry, the tested form may be a part): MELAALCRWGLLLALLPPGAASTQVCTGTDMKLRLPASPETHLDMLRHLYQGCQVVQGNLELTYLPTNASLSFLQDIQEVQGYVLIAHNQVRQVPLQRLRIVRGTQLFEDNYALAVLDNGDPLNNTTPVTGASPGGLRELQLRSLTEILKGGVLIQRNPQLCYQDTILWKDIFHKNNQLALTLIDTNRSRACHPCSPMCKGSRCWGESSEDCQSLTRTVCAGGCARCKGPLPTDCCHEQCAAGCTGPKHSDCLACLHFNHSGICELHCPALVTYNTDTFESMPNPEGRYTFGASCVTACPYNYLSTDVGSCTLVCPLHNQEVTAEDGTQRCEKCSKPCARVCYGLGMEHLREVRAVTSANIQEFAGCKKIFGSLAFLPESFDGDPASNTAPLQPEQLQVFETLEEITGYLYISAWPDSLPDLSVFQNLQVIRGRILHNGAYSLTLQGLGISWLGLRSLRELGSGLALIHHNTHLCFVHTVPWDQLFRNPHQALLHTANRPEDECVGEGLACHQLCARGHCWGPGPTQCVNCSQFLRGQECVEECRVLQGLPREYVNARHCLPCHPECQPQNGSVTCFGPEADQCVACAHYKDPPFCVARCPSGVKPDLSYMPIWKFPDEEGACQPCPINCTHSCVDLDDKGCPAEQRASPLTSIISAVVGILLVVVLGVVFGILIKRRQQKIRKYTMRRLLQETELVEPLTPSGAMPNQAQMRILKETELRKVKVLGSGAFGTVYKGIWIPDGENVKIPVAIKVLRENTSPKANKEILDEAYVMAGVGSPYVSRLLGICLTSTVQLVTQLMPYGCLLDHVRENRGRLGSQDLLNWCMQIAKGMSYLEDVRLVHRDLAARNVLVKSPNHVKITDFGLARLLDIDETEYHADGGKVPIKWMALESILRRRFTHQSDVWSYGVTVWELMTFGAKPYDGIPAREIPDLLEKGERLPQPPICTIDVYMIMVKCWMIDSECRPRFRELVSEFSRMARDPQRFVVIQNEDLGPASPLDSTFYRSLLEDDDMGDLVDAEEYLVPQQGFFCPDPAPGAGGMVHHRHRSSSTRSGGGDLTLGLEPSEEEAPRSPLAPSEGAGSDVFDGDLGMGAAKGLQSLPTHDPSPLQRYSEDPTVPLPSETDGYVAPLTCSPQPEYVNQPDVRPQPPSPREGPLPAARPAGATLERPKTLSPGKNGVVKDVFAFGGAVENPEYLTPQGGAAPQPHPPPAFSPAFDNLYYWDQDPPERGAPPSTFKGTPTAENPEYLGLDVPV
Procedure, shortened: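 FLAG-purified HER2 cytoplasmic domain in 50 mmol/L Tris-HCl pH 7.5, 5 mmol/L MnCl₂, 0.01% Tween-20, 2 mmol/L DTT, with poly-Glu-Tyr (4:1) and [γ-³²P]ATP. Compound and enzyme preincubated 5 min at room temperature; reaction started with ATP, 10 min at room temperature. Stopped with 10% TCA, filter-harvested, washed with 3% phosphoric acid, scintillation counted.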

[7] = Apparent permeability across basolateral to apical side in human Caco2 cells at 10 umol/L; format: ADME, cell-based; settings: Caco-2; procedure, shortened: as §1
BT-474 [8] = assay: Growth inhibition of HER2 over-expressing human BT474 cells after 5 days; format: functional; settings: BT-474, 120 h
Procedure, shortened: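 BT-474 cells kept in RPMI 1640 with 10% heat-inactivated FBS. Seeded at 3×10⁴ cells/well and allowed to attach overnight. Treated continuously with compound for 5 days. Live cells counted with a particle analyzer; GI₅₀ derived.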

Molecule `CS(=O)(=O)CC(=O)NCCn1ccc2ncnc(Nc3ccc(Oc4cccc(C(F)(F)F)c4)c(Cl)c3)c21` has an IC50 [1] of 15 nM, a microsomal CLint at 1 µM [2] of 18 µL/min/mg and a microsomal CLint at 1 µM [3] of 11 µL/min/mg. The Papp A→B at 10 µM [4] was 0.52 ×10⁻⁶ cm/s, the T/C (BT-474 [5]) was 80% and the IC50 [6] was 6.3 nM. It also gave a Papp B→A at 10 µM [7] of 8.29 ×10⁻⁶ cm/s and a GI50 (BT-474 [8]) of 5.2 nM.

`CCS(=O)(=O)CC(=O)NCCn1ccc2ncnc(Nc3ccc(Oc4cccc(C(F)(F)F)c4)c(Cl)c3)c21` showed an IC50 [1] of 31 nM, a microsomal CLint at 1 µM [2] of 26 µL/min/mg and a microsomal CLint at 1 µM [3] of 22 µL/min/mg. It also gave an IC50 [6] of 8.5 nM and a GI50 (BT-474 [8]) of 36 nM.

For `CC(C)S(=O)(=O)CC(=O)NCCn1ccc2ncnc(Nc3ccc(Oc4cccc(C(F)(F)F)c4)c(Cl)c3)c21`, the microsomal CLint at 1 µM [2] was 42 µL/min/mg, the microsomal CLint at 1 µM [3] was 35 µL/min/mg and the IC50 [6] was 11 nM. The GI50 (BT-474 [8]) was 48 nM.

Molecule `CC(C)(C)S(=O)(=O)CC(=O)NCCn1ccc2ncnc(Nc3ccc(Oc4cccc(C(F)(F)F)c4)c(Cl)c3)c21` has an IC50 [1] of 56 nM, a microsomal CLint at 1 µM [2] of 45 µL/min/mg and a microsomal CLint at 1 µM [3] of 31 µL/min/mg. For the same molecule, the IC50 [6] was 14 nM and the GI50 (BT-474 [8]) was 36 nM.

Work on `CC(C(=O)NCCn1ccc2ncnc(Nc3ccc(Oc4cccc(C(F)(F)F)c4)c(Cl)c3)c21)S(C)(=O)=O` (configuration not stated) yielded an IC50 [1] of 18 nM, a microsomal CLint at 1 µM [2] of 30 µL/min/mg and a microsomal CLint at 1 µM [3] of 33 µL/min/mg. For the same molecule, the IC50 [6] was 7.1 nM and the GI50 (BT-474 [8]) was 34 nM.
